Source: ChEMBL document CHEMBL3232822, “Synthesis of novel spiropyrazoline oxindoles and evaluation of cytotoxicity in cancer cell lines” (Eur J Med Chem, 2014)

Legend:
MDA-MB-231 = assay: Cytotoxicity against human HER2/estrogen receptor-deficient MDA-MB-231 cells after 48 hrs by MTT assay; type: functional; details: MDA-MB-231, 48 h
Method in brief: (§1)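 Cells (HEK 293T, MCF-7, MDA-MB-231 from ATCC) seeded the day before in medium with serum, penicillin G, streptomycin and 2 mM L-glutamine. Compounds in DMSO, serially diluted in medium, final DMSO ≤0.5% (v/v), same in controls. 48 h at 37 °C, 5% CO2. MTT 3 h, formazan dissolved in DMSO, A570. Triplicates, ≥3 experiments. GI50 from % viable cells.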

[1] = Cytotoxicity against HEK293T cells after 48 hrs by MTT assay; type: cell-based, HEK-293T; details: human; method in brief: as §1
MCF7 = assay: Cytotoxicity against human HER2-deficient MCF7 cells expressing estrogen receptor after 48 hrs by MTT assay; type: functional; details: MCF7, 48 h; method in brief: as §1
HEK-293T = assay: Selectivity index, ratio of GI50 for HEK293T cells to GI50 for human HER2-deficient MCF7 cells; type: functional
[2] = Solubility of the compound at 100 uM; type: physicochemical

Row | solubility [2] | Compound | GI50 (MDA-MB-231) [µM] | GI50 at 48 h [1] [µM] | GI50 (MCF7) [µM] | RatioGI50 (HEK-293T)
1 | – | O=C1Nc2ccc(Br)cc2[C@]12[C@@H](c1ccccc1)C(c1ccccc1)=NN2c1ccccc1 | > 100 | > 100 | 7.3 | >13
2 | Insoluble | CC(C)(C)C1=NN(c2ccccc2)[C@]2(C(=O)Nc3cc(Cl)ccc32)[C@H]1c1ccccc1 | > 50 | > 50 | 21.7 | >2
3 | – | COc1ccc(C2=NN(c3ccccc3)[C@]3(C(=O)Nc4cc(Cl)ccc43)[C@H]2c2ccccc2)cc1 | – | – | 42.6 | –
4 | – | COc1ccc(C2=NN(c3ccccc3)[C@]3(C(=O)Nc4cc(Br)ccc43)[C@H]2c2ccccc2)cc1 | 28.6 | > 100 | 7 | >14
5 | – | O=C1Nc2ccccc2[C@]12CC(c1ccccc1)=NN2 | – | – | > 100 | –
6 | – | COc1ccc(C2=NN(c3ccccc3)[C@]3(C(=O)Nc4ccc(Cl)cc43)[C@H]2c2ccccc2)cc1 | – | – | 33.9 | –
7 | – | O=C(c1ccccc1)[C@H]1C(c2ccccc2)=NN(c2ccccc2)[C@]12C(=O)Nc1ccc(Cl)cc12 | – | – | > 100 | –
8 | – | O=C1Nc2cc(Br)ccc2[C@]12[C@@H](c1ccccc1)C(c1ccccc1)=NN2c1ccccc1 | 8.3 | 28.9 | 9.6 | 3
9 | – | COc1ccc([C@H]2C(c3ccccc3)=NN(c3ccccc3)[C@]23C(=O)Nc2cc(Cl)ccc23)cc1 | – | – | > 100 | –
10 | – | O=C1Nc2ccc(Br)cc2[C@]12CC(c1ccccc1)=NN2 | – | – | > 100 | –
11 | – | CC(C)(C)C1=NN(c2ccccc2)[C@]2(C(=O)Nc3cc(Br)ccc32)[C@H]1c1ccccc1 | 15 | 20.9 | 8.5 | 2.5
12 | – | CC(C)(C)C1=NN(c2ccccc2)[C@]2(C(=O)Nc3c(Cl)cccc32)[C@H]1c1ccccc1 | 6.4 | 17.8 | 8.6 | 2
13 | – | CCOC(=O)[C@H]1C(c2ccccc2)=NN(c2ccccc2)[C@]12C(=O)Nc1ccc(Cl)cc12 | – | – | > 100 | –
14 | – | COc1ccc(C2=NN(c3ccccc3)[C@]3(C(=O)Nc4c(Cl)cccc43)[C@H]2c2ccccc2)cc1 | > 100 | > 100 | 11.5 | >8
15 | – | O=C1Nc2ccccc2[C@]12[C@@H](c1ccccc1)C(c1ccccc1)=NN2c1ccccc1 | – | – | > 100 | –
16 | – | O=C1Nc2ccc(Cl)cc2[C@]12[C@@H](c1ccccc1)C(c1ccccc1)=NN2c1ccccc1 | – | – | 37.7 | –
17 | – | O=C1Nc2ccc(Cl)cc2[C@]12CC(c1ccccc1)=NN2 | – | – | > 100 | –
18 | Insoluble | O=C1Nc2cc(Cl)ccc2[C@]12[C@@H](c1ccccc1)C(c1ccccc1)=NN2c1ccccc1 | > 50 | > 50 | 27.1 | >2
